Source: ChEMBL document CHEMBL1833837, “Tirucallane-type triterpenoids from Dysoxylum lenticellatum” (J Nat Prod, 2011)
Activity calls are given as the source filed them. The rule behind the calls is not given here.

What was measured:
[1] = tested on: Aorta; assay: Vasodilatory activity in rat thoracic aorta assessed as relaxation of phenylephrine-induced precontraction at 4 to 10 ug/mL; type: functional, tissue-based
In short: (§1)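 Isolated thoracic aortic rings about 3 mm long, taken after pentobarbital anesthesia (60 mg/kg ip). Rings held in Krebs solution at pH 7.4 and 37 °C, gassed with 95% O2/5% CO2, for isometric tension recording. Equilibrated 1 h at 2 g resting tension, then challenged repeatedly with 80 mM KCl. Precontracted with 10^-6 M phenylephrine. Endothelium confirmed by >80% relaxation to 10^-6 M acetylcholine.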

[2] = tested on: HL-60; assay: Cytotoxicity against human HL60 cells by SRB assay; type: functional, cell-based
In short: (§2)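 SRB assay on tumor cells. Three independent experiments, five replicate wells for each concentration. IC50 obtained by linear regression where applicable. Mitomycin served as positive control.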

[3] = tested on: SMMC-7721; assay: Cytotoxicity against human SMMC7721 cells by SRB assay; type: functional, cell-based; in short: as §2
[4] = tested on: Aorta; assay: Vasodilatory activity in rat thoracic aorta assessed as relaxation of phenylephrine-induced precontraction at 10 ug/mL; type: functional; design: scale not given: the % may be the effect or the level left; in short: as §1
[5] = Solubility of the compound; type: physicochemical

With `C[C@@H]([C@@H]1O[C@@H]1[C@@H]1OC1(C)C)[C@@H]1CC[C@]2(C)C3=CC[C@H]4C(C)(C)C(=O)CC[C@]4(C)[C@H]3CC[C@@]12C` the Activity [1] was “inactive”, the Activity [2] was “inactive” and the Activity [3] was “inactive”.

With `CC(C)=C[C@@H]1C=C([C@@H]2CC[C@]3(C)C4=CC[C@H]5C(C)(C)C(=O)CC[C@]5(C)[C@H]4CC[C@@]23C)C(=O)O1` the Activity [2] was “inactive” and the Activity [3] was “inactive”.

In the case of `CC1(C)C(=O)CC[C@]2(C)[C@H]3CC[C@@]4(C)[C@H](C5COC(=O)C5)CC[C@]4(C)C3=CC[C@@H]12` (stereo partly drawn), the Activity [2] is reported as “inactive”, the Activity [3] is reported as “inactive” and the Activity [4] is reported as 43.5%.

With `CC(C)=CC(=O)[C@@H](O)[C@H](C)[C@@H]1CC[C@]2(C)C3=CC[C@H]4C(C)(C)[C@@H](O)CC[C@]4(C)[C@H]3CC[C@@]12C` the Activity [1] was “inactive”, the Activity [2] was “inactive” and the Activity [3] was “inactive”.

In the case of `CC(C)C(=O)C1(O)CC([C@@H]2CC[C@]3(C)C4=CC[C@H]5C(C)(C)C(=O)CC[C@]5(C)[C@H]4CC[C@@]23C)CO1` (mixture of isomers), the Activity [1] is reported as “inactive”, the Activity [2] is reported as “inactive” and the Activity [3] is reported as “inactive”.

For `CC1(C)[C@H](O)CC[C@]2(C)[C@H]3CC[C@@]4(C)[C@H]([C@H]5COC(=O)[C@@](O)(C(C)(C)O)C5)CC[C@]4(C)C3=CC[C@@H]12`, the Activity [1] was “inactive”, the Activity [2] was “inactive” and the Activity [3] was “inactive”.

In the case of `CC1(C)[C@H](O)CC[C@]2(C)[C@H]3CC[C@@]4(C)[C@H](C5COC(=O)C5)CC[C@]4(C)C3=CC[C@@H]12` (stereo partly drawn), the Activity [2] is reported as “inactive”, the Activity [3] is reported as “inactive” and the Activity [4] is reported as 37.5%.

For `CC1(C)[C@H](O)CC[C@]2(C)[C@H]3CC[C@@]4(C)[C@H](C5=CC(=O)NC5=O)CC[C@]4(C)C3=CC[C@@H]12` [DYSOLENTICIN J], the Activity [2] was “inactive”, the Activity [3] was “inactive” and the Activity [4] was 87.4%.

With `CC1(C)C(=O)CC[C@]2(C)[C@H]3CC[C@@]4(C)[C@H](C5=CC(O)(CO)OC5=O)CC[C@]4(C)C3=CC[C@@H]12` (mixture of isomers) [DYSOLENTICIN C] the solubility [5] was “Insoluble”.

In the case of `COC(=O)[C@@H](CC(=O)[C@@H]1OC1(C)C)[C@@H]1CC[C@]2(C)C3=CC[C@H]4C(C)(C)C(=O)CC[C@]4(C)[C@H]3CC[C@@]12C`, the Activity [2] is reported as “inactive” and the Activity [3] is reported as “inactive”.

With `CC(=O)[C@@H]1CC[C@]2(C)C3=CC[C@H]4C(C)(C)C(=O)CC[C@]4(C)[C@H]3CC[C@@]12C` [DYSOLENTICIN G] the solubility [5] was “Insoluble”.

In the case of `CCO[C@]1([C@@H]2OC2(C)C)CC([C@@H]2CC[C@]3(C)C4=CC[C@H]5C(C)(C)[C@H](O)CC[C@]5(C)[C@H]4CC[C@@]23C)CO1` (stereo partly drawn) [DYSOLENTICIN F], the Activity [1] is reported as “inactive” and the solubility [5] is reported as “Insoluble”.

In the case of `C[C@@H](CC(=O)[C@@H]1OC1(C)C)[C@@H]1CC[C@]2(C)C3=CC[C@H]4C(C)(C)C(=O)CC[C@]4(C)[C@H]3CC[C@@]12C`, the Activity [1] is reported as “inactive” and the solubility [5] is reported as “Insoluble”.

For `CC1(C)O[C@H]1C(=O)C[C@H](C(=O)O)[C@@H]1CC[C@]2(C)C3=CC[C@H]4C(C)(C)C(=O)CC[C@]4(C)[C@H]3CC[C@@]12C`, the Activity [1] was “inactive”, the Activity [2] was “inactive” and the Activity [3] was “inactive”.

In the case of `CC1(C)C(=O)CC[C@]2(C)[C@H]3CC[C@@]4(C)[C@H](C5=CC(=O)NC5=O)CC[C@]4(C)C3=CC[C@@H]12` [LAXIRACEMOSIN H], the Activity [2] is reported as “inactive”, the Activity [3] is reported as “inactive” and the Activity [4] is reported as 18.3%.

In the case of `CC(C)C(=O)C1(O)CC([C@@H]2CC[C@]3(C)C4=CC[C@H]5C(C)(C)[C@H](O)CC[C@]5(C)[C@H]4CC[C@@]23C)CO1` (mixture of isomers), the Activity [1] is reported as “inactive”, the Activity [2] is reported as “inactive” and the Activity [3] is reported as “inactive”.

For `CC(C)=CCC[C@H](C)[C@@H]1CC[C@]2(C)C3=CC[C@H]4C(C)(C)[C@@H](O)CC[C@]4(C)[C@H]3CC[C@@]12C`, the Activity [1] was “inactive”, the Activity [2] was “inactive” and the Activity [3] was “inactive”.
